Screening results: PubChem BioAssay, several laboratories
WT yeast gro inh = growth inhibition of WT strain, primary screen, mitochondrial fusion inhibitor project, WT and mutant strains, chemical genetic | mitochondrial fusion phenotypic screen | inhibition, % at 10 µM | 190,000 tested, 2.1% active; in the data active = inhibition above about 58%; tested in S. cerevisiae
MPTP block = mitochondrial permeability transition pore inhibitors, primary screen, biochemical, isolated mouse mitochondria, absorbance; 360,000 tested, 1.4% active; Ca2+ swelling absorbance, 30 min; inhibition, % at 10 µM;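 active = inhibition of 50% or more, scaled per plate between neutral and stimulator controls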;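 note: 0% = DMSO wells given calcium and 100% = 1 mM EGTA wells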
EBV gp42 block = Epstein-Barr virus gp42 inhibitors, primary screen, biochemical, uHTS, fluorescence polarization; inhibition, % (tested at 21.74 µM); Glycoprotein 42 (Epstein-Barr virus (strain AG876)), Q1HVG2; Fluorescence polarization binding assay, mP read-out; AID 1085, 2008; 220,000 tested, 0.42% active; in the data active = inhibition above about 50%
Target sequence (Q1HVG2 whole entry, looked up): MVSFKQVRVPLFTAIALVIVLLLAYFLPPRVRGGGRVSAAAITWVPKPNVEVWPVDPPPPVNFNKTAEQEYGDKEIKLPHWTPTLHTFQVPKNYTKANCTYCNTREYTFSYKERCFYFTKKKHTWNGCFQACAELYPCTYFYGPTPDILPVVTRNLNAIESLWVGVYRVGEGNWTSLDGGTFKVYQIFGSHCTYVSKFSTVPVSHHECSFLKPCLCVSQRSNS
NR3A LBD binder = binders of NR3A ligand-binding domain, primary screen, biophysical, differential scanning fluorimetry, uHTS | 340,000 tested, 2.5% active | Tm shift relative to glycine control, % at 25 µM | NR3A LBD differential scanning fluorimetry, Tm shift; 0% = protein alone, 100% = glycine-bound protein | Glutamate receptor ionotropic, NMDA 3A (GRIN3A) ligand-binding domain;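 active = melting temperature shift of at least 10% of the positive control shift, at one fixed dose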
Tb MetRS inh = T. brucei MetRS inhibitors, primary screen, biochemical, luminescence | purified T. brucei MetRS, ATP depletion, Kinase-Glo luminescence | inhibition, % at 11.9 µM | 360,000 tested, 0.4% active | AID 624268, 2012;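 active = inhibition above a per-plate cutoff of the control wells' mean inhibition plus 3 SD, cut at about 5.5% in these data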;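 note: 0% = DMSO wells median and 100% = median of wells with control inhibitor compound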
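technique = Kinase-Glo luminescence, ATP depletion format | system = purified MetRS (methionyl-tRNA synthetase) enzyme from Trypanosoma brucei | timing = 15 min preincubation, 2 h reaction, all 25 °C | evaluation = percent inhibition versus plate control medians | dosing = single dose, 11.9 µM final nominal, 0.9% final DMSO | also added = substrates ATP, L-methionine and bulk Escherichia coli tRNA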
CHOP inhibitor = inhibitors of CHOP promoter induction, primary screen, cell-based, unfolded protein response, luciferase reporter. AID 2732, 2010. 220,000 tested, 3.8% active. CHO-K1 CHOP-promoter luciferase, tunicamycin-induced, 15-18 h. inhibition, % at 10 µM;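 active = compounds that reduced the stress-induced luciferase reporter signal by more than about 70% of percent inhibition, limit read from the data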;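 note: 0% = tunicamycin plus vehicle and 100% = wells without tunicamycin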
Starred values were filed as active, the others as inactive; x = no result given. Only some compounds are listed: those with a hit (about 6.4% of all), similar ones and a draw of the others.

SMILES	WT yeast gro inh	MPTP block	EBV gp42 block	NR3A LBD binder	Tb MetRS inh	CHOP inhibitor
CCC(C)(C)NC(=O)C(OC(=O)c1cc2sccc2n1C)c1ccc(OC)cc1 (configuration not stated)	-1	2	-8	1	-1	79*
Nc1nc(Cl)cc(N2CCCC2)n1	-18	-1	0	1	0	-17
CC(C)=CCC12Oc3cc(O)ccc3C1(O)Oc1cc(O)c([C@H]3C=C(C)CC(c4ccc(O)cc4O)[C@H]3C(=O)c3ccc(O)cc3O)c(O)c1C2=O (some centres not stated)	x	x	x	68*	x	x
CCOC(=O)C1=C(C)NC(C)=C(C(=O)OCC)C1C(=O)OCC(=O)N1c2ccccc2CC1C (configuration not stated)	-5	1	-23	0	0	48
Cc1ccc(Oc2nc(-c3ccccc3)ncc2S(=O)(=O)c2ccc(C)cc2)cc1	17	4	-3	11*	-1	14
CCN=c1scc(-c2ccco2)n1/N=C/c1ccc(OC)c(O)c1	59*	0	-2	-2	-1	23
CC(C)(C)c1cc(C(=O)Nc2cccc3ccccc23)ccn1	-5	2	-8	683*	-1	14
O=C1CCC/C1=c1\s/c(=C/c2cccnc2)c(=O)n1-c1ccccc1	x	2	x	0	0	x
Cc1ccc(NC(=O)CN2C(=O)S/C(=C/c3ccc(O)c([N+](=O)[O-])c3)C2=O)cc1C	51	1	65*	7	0	-10
CC(=O)Nc1cccc(NC(=O)Nc2cccc(F)c2)c1	8	6	-3	29*	1	12
Cn1c(SCC(=O)c2ccc(O)c(O)c2)nnc1-c1ccccc1	x	0	x	-1	1	x
CCN1CCN(CCNC(=O)c2ccc3c(c2)N(Cc2ccc(F)cc2)C(=O)/C(=C/c2ccccc2)S3)CC1	86*	-3	-3	-5	0	107*
CC(=O)c1c(OC(=O)c2ccccc2)c2ccccc2n1C	6	-1	-3	2	0	70*
COc1cccc(NC(=O)c2ccc3nc(C)sc3c2)c1	x	0	x	-22	0	x
Cc1ccsc1/C=N/NC(=O)c1ccccn1	17	1	2	-3	0	41
COc1ccc(S(=O)(=O)N2CCc3ccccc32)cc1C(=O)OCc1c(C)noc1C	19	0	-3	-1	0	29
O=C(O)C1CCCCC1C(=O)NCc1ccccc1 (configuration not stated)	-1	1	-7	-1	0	-3
C/C(N)=C(/C#N)C(=O)CSc1nnnn1-c1ccccc1	94*	1	-16	0	-1	12
O=C(N/N=C/c1ccc(OCc2ccccc2)cc1)c1cccs1	-10	0	9	21*	0	66
C[C@H](CO)N1C[C@H](C)[C@@H](CN(C)S(C)(=O)=O)Oc2c(NC(=O)Nc3ccc4c(c3)OCO4)cccc2C1=O	x	-1	x	-2	-1	x
Nc1nnc(SCC(=O)OCC(=O)Nc2ccc(Br)cc2)s1	1	0	-15	1	3	-11
CCc1ccc(CCC(=O)Nc2sc(C)c(C)c2C(=O)OC)o1	53	1	-7	-2	-2	83*
O=C(Cc1cccs1)N1CCN(C(=O)C2CCCO2)CC1 (configuration not stated)	6	-1	1	-12	-1	0
COc1ccc(C2CC(c3ccccc3)=NN2C(=O)c2cccs2)cc1 (configuration not stated)	78*	0	-12	-4	0	54
NC(=S)N/N=C/c1ccc(C(F)(F)F)cc1	33	-1	6	19*	0	-7
SMILES	WT yeast gro inh	MPTP block	EBV gp42 block	NR3A LBD binder	Tb MetRS inh	CHOP inhibitor
Cc1ccc(C(=O)Nc2cc(Cl)ccc2N2CCCCC2)s1	68*	7	-9	22*	0	21
COc1ccc(N=C2NC(=O)/C(=C/C=C/c3ccccc3)S2)cc1	x	0	-17	14*	0	77*
COc1cc(C(=O)COC(=O)C2CCN(c3ccc(C(F)(F)F)cn3)CC2)ccc1OC(F)F	x	-1	x	11*	0	x
CCCCCOC(=O)C1=C(C)NC(=O)NC1c1ccc2c(c1)OCO2 (configuration not stated)	x	1	x	-1	0	x
O=C(CCCc1nc(-c2ccccc2Cl)no1)N1CCOCC1	0	1	-15	0	-1	-4
COc1ccc(N2CCN(CC(=O)Nc3sccc3C#N)CC2)cc1	-11	-2	-7	0	0	-10
CC[n+]1ccccc1/C=C1\Sc2ccc(C)cc2N1C	x	1	x	1	-1	x
O=C(CCCC(=O)OCC(F)(F)C(F)F)Nc1ccc(NC(=O)CCCC(=O)OCC(F)(F)C(F)F)cc1	-4	-1	-15	-1	0	5
Nc1nc(-c2ccc3c(c2)OCCO3)cs1	-4	-5	-16	2	0	-17
Cc1ccc(Cn2ccc(-c3cnc(-c4ccccc4)s3)n2)cc1	-6	2	-8	-11	-1	87*
O=C1NC(=O)C2C3OC(C(Br)C3Br)C12 (configuration not stated)	x	-1	x	x	0	x
O=[N+]([O-])c1cc(-c2csc(NCCc3nc4cc(C(F)(F)F)ccc4n3CCCO)n2)ccc1Cl	x	0	x	17*	0	x
COc1ccc2c(c1)C=C(C(=O)NCc1ccc(Cl)cc1)CO2	68*	42	-1	-10	1	55
Cc1cc(C)c2c(=O)[nH]c(SCC(=O)Nc3cccc(S(=O)(=O)N(C)C)c3)nc2n1	x	-1	x	0	0	x
COc1c(Br)cc([N+](=O)[O-])c(OC)c1C(=O)NC(=O)Nc1c(Cl)cccc1Cl	x	4	-6	-13	2	3
COc1ccc(/C=N/Nc2nccnc2Cl)cc1	19	0	-3	12*	-3	72*
O=C(NCc1ccco1)Nc1ccc([N+](=O)[O-])cc1	-12	9	7	-4	0	-5
Nc1[nH]n(-c2ccccc2)c(=O)c1N=Nc1ccc2c(c1)OCO2	x	3	-2	11*	0	-13
CCC(=O)Nc1ccc(Cl)c(NC(=S)NC(=O)COc2ccc(Cl)cc2)c1	2	8	-15	26*	1	60
COc1cc(CNn2cn[nH]c2=S)cc(Br)c1OCc1ccccc1F	72*	-4	-4	-2	-1	-4
CCC1(C)OCC(Cn2c3ccccc3c3ccccc32)O1 (configuration not stated)	61*	x	-7	x	x	37
C=C(C)C1Cc2c(C)nn(-c3ccccc3)c2C1 (configuration not stated)	21	1	-25	0	0	-14
CCc1nnc(NS(=O)(=O)c2ccc(NC(=O)c3ccccc3)cc2)s1	x	-2	-13	2	0	2
CCC(=O)NC(c1cccs1)c1ccc2cccnc2c1O (configuration not stated)	-2	1	-3	-3	0	86*
Cc1c(C(=O)N2CCC(N3CCSCC3)CC2)oc2c(F)cccc12	x	-1	x	4	0	x
